ChEMBL document CHEMBL1123760, “Synthesis and oral antifungal activity of novel azolylpropanolones and related compounds” (1987)
≈ marks a conversion by molar mass, not a printed value.

Tests used:
Type in all cases: functional
Trichophyton benhamiae = assay: In vitro antifungal activity against Trichophyton asteroides
Outline: (§1)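 Broth microdilution MIC in Sabouraud's glucose broth; final inocula 1 × 10^5 cells/mL (yeast) or 1 × 10^5 conidia/mL (mold and dermatophyte).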

Aspergillus fumigatus = assay: In vitro antifungal activity against Aspergillus fumigatus; outline: as §1
Candida albicans [1] = assay: Minimum effective concentration for inhibition of pseudomycelium formation in Candida albicans; settings: for minimal effective concentration: Candida albicans, read-out: MEC
Outline: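 C. albicans KE-2 (clinical isolate) at a final 1 × 10^6 yeast cells/mL in EMEM with 20% calf serum; compounds diluted by the same microtiter system as for MICs. After incubation, wells were Giemsa-stained (5% in phosphate buffer) and read by microscope. MEC is the lowest concentration preventing typical pseudomycelium formation.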

Candida albicans [2] = assay: In vitro antifungal activity against Candida albicans; outline: as §1
[3] = Trichophyton benhamiae, read-out: MIC
[4] = Aspergillus fumigatus, read-out: MIC
[5] = Candida albicans, read-out: MIC

SMILES | MIC (Trichophyton benhamiae; [3]) [mg/L] | MIC (Aspergillus fumigatus; [4]) [mg/L] | minimal effective concentration (Candida albicans [1]) [µg/mL] | MIC (Candida albicans [2]; [5]) [mg/L] | MIC (Trichophyton benhamiae) [mg/L] | MIC (Aspergillus fumigatus) [mg/L] | MEC (Candida albicans [1]) [µg/mL] | MIC (Candida albicans [2]) [mg/L]
O=C(c1ccccc1)C(O)(Cn1cncn1)c1ccccc1Cl (stereo not given) | 1.6 (≈ 4.88 µM) | > 100 | 2.5 | > 100 | – | – | – | –
CC(O)(c1ccc(Cl)cc1)C(O)(Cn1cncn1)c1ccc(Cl)cc1 (stereo in doubt; 193) | – | – | – | – | 0.1 (≈ 0.264 µM) | 50 (≈ 132 µM) | 0.36 | 100 (≈ 264 µM)
CC(O)(c1ccccc1)C(O)(Cn1cncn1)c1ccc(Cl)cc1Cl (stereo in doubt; 167) | – | – | – | – | 0.1 (≈ 0.264 µM) | 25 (≈ 66.1 µM) | 0.08 | 50 (≈ 132 µM)
CC(O)(c1ccc(Cl)cc1)C(O)(Cn1cncn1)c1ccc(Cl)cc1 (stereo in doubt; 194) | – | > 100 | – | 50 (≈ 132 µM) | 0.8 (≈ 2.11 µM) | – | 2.5 | –
CC(O)(c1ccc(Cl)cc1)C(O)(Cn1cncn1)c1ccc(Cl)cc1Cl (stereo in doubt; 176) | – | – | – | – | 0.1 (≈ 0.242 µM) | 50 (≈ 121 µM) | 0.63 | 50 (≈ 121 µM)
CC(O)(c1ccc(F)cc1)C(O)(Cn1cncn1)c1ccc(F)cc1 (stereo in doubt; 161) | 0.2 (≈ 0.579 µM) | – | – | > 100 | – | 100 (≈ 290 µM) | 2.5 | –
Fc1ccc([C@H]2OCO[C@]2(Cn2cncn2)c2ccc(Cl)cc2)cc1 | 0.2 (≈ 0.556 µM) | > 100 | 0.63 | > 100 | – | – | – | –
CC(O)(c1ccc(F)cc1)C(O)(Cn1ccnc1)c1ccc(Cl)cc1 (stereo not given) | 0.4 (≈ 1.11 µM) | > 100 | 2.5 | > 100 | – | – | – | –
COc1ccccc1C(=O)C(O)(Cn1cncn1)c1ccccc1OC (stereo not given) | 12.5 (≈ 35.4 µM) | > 100 | > 20 | > 100 | – | – | – | –
O=S1O[C@H](c2ccccc2)[C@@](Cn2cncn2)(c2ccc(Cl)cc2Cl)O1 (stereo not given in full) | 0.1 (≈ 0.244 µM) | 50 (≈ 122 µM) | 0.04 | > 100 | – | – | – | –
CCCC[C@H]1OC(=O)O[C@]1(Cn1cncn1)c1ccc(Cl)cc1Cl | 0.2 (≈ 0.54 µM) | > 100 | 0.63 | > 100 | – | – | – | –
CCCCC(O)(c1ccc(F)cc1)C(O)(Cn1cncn1)c1ccccc1Cl (stereo in doubt; 188) | – | – | – | – | 0.2 (≈ 0.495 µM) | >100 | 2.5 | –
CCCCC(O)(c1ccc(F)cc1)C(O)(Cn1cncn1)c1ccccc1Cl (stereo in doubt; 189) | 0.4 (≈ 0.99 µM) | 50 (≈ 124 µM) | – | > 100 | – | – | 20 | –
CC(O)(c1ccc(F)cc1)C(O)(Cn1cncn1)c1ccc(Cl)cc1 (stereo in doubt; 163) | 0.2 (≈ 0.553 µM) | > 100 | – | 100 (≈ 276 µM) | – | – | 0.63 | –
CC(C)C(O)(Cn1cncn1)C(O)(c1ccc(Cl)cc1)c1ccc(Cl)cc1 (stereo not given) | 6.3 (≈ 15.5 µM) | > 100 | > 20 | > 100 | – | – | – | –
OC(c1ccccc1)C(O)(Cn1cncn1)c1ccccc1 (stereo not given) | 25 (≈ 84.6 µM) | > 100 | > 20 | > 100 | – | – | – | –
OC(Cn1cncn1)(c1ccc(F)cc1)C(O)(c1ccccc1)c1ccc(F)cc1 (stereo in doubt; 165) | – | > 100 | > 20 | > 100 | 25 (≈ 61.4 µM) | – | – | –
CC(C)[C@H]1OS(=O)O[C@]1(Cn1cncn1)c1ccc(Cl)cc1 (stereo not given in full) | 0.4 (≈ 1.17 µM) | > 100 | 0.16 | > 100 | – | – | – | –
CCC(O)(c1ccc(F)cc1)C(O)(Cn1cncn1)c1ccc(Cl)cc1 (stereo in doubt; 171) | 0.1 (≈ 0.266 µM) | – | – | > 100 | – | >100 | 0.16 | –
O=C(c1ccc(F)cc1)C(O)(Cn1cnnc1)c1ccccc1Cl (stereo not given) | > 100 | > 100 | > 20 | > 100 | – | – | – | –
CCCCC(O)(Cn1cncn1)C(=O)c1ccccc1Cl (stereo not given) | 0.4 (≈ 1.3 µM) | 50 (≈ 162 µM) | 0.63 | > 100 | – | – | – | –

SMILES | MIC (Trichophyton benhamiae; [3]) [mg/L] | MIC (Aspergillus fumigatus; [4]) [mg/L] | minimal effective concentration (Candida albicans [1]) [µg/mL] | MIC (Candida albicans [2]; [5]) [mg/L] | MIC (Trichophyton benhamiae) [mg/L] | MIC (Aspergillus fumigatus) [mg/L] | MEC (Candida albicans [1]) [µg/mL] | MIC (Candida albicans [2]) [mg/L]
COc1ccccc1C(O)C(O)(Cn1cncn1)c1ccccc1OC (stereo not given) | 3.1 (≈ 8.72 µM) | > 100 | 10 | > 100 | – | – | – | –
CC(C)[C@H]1OC(=O)O[C@@]1(Cn1cncn1)c1ccc(Cl)cc1 | 6.3 (≈ 19.6 µM) | > 100 | 0.63 | > 100 | – | – | – | –
CCCCC(O)(c1ccccc1)C(O)(Cn1cncn1)c1ccc(Cl)cc1Cl (stereo not given) | 0.2 (≈ 0.476 µM) | > 100 | 2.5 | > 100 | – | – | – | –
Fc1ccc([C@H]2OCO[C@]2(Cn2cncn2)c2ccc(Cl)cc2Cl)cc1 | 0.1 (≈ 0.254 µM) | > 100 | 0.31 | > 100 | – | – | – | –
OC(c1ccc(Cl)cc1Cl)C(O)(Cn1cncn1)c1ccc(F)cc1 (stereo not given) | 0.1 (≈ 0.262 µM) | > 100 | 0.31 | > 100 | – | – | – | –
COc1ccc(C(O)C(O)(Cn2cncn2)c2ccc(OC)cc2)cc1 (stereo not given) | 25 (≈ 70.3 µM) | > 100 | > 20 | > 100 | – | – | – | –
CCC(O)(c1ccc(F)cc1)C(O)(Cn1cncn1)c1ccc(Cl)cc1 (stereo in doubt; 170) | – | – | – | – | 0.1 (≈ 0.266 µM) | 25 (≈ 66.5 µM) | 0.04 | –
OC(c1ccc(Cl)cc1)C(O)(Cn1cncn1)c1ccc(Cl)cc1Cl (stereo in doubt; 108) | – | – | – | > 100 | 0.1 (≈ 0.251 µM) | 25 (≈ 62.7 µM) | 0.04 | –
O=C1O[C@H](c2ccc(Cl)cc2)[C@](Cn2cncn2)(c2ccc(Cl)cc2Cl)O1 | – | – | – | – | 0.1 (≈ 0.235 µM) | – | 0.08 | –
CC(O)(c1ccc(F)cc1)C(O)(Cn1cncn1)c1ccccc1Cl (stereo in doubt; 182) | 0.1 (≈ 0.276 µM) | 12.5 (≈ 34.5 µM) | 2.5 | > 100 | – | – | – | –
CC(O)(c1ccc(F)cc1)C(O)(Cn1cncn1)c1ccccc1Cl (stereo in doubt; 181) | – | – | – | – | 0.1 (≈ 0.276 µM) | 6.3 (≈ 17.4 µM) | 1.25 | –
OC(c1ccc(F)cc1)C(O)(Cn1cncn1)c1ccc(Cl)cc1 (stereo in doubt; 104) | – | – | – | – | 6.3 (≈ 18.1 µM) | – | 2.5 | 50 (≈ 144 µM)
OC(c1ccc(Cl)cc1)C(O)(Cn1cncn1)c1ccc(Cl)cc1 (stereo in doubt; 88) | – | – | – | – | 0.39 (≈ 1.07 µM) | – | 1.25 | 50 (≈ 137 µM)
CCCCC(O)(Cn1cncn1)C(C)(O)c1ccc(Cl)cc1 (stereo in doubt; 190) | – | – | – | – | 0.8 (≈ 2.47 µM) | 50 (≈ 154 µM) | 2.5 | –
CC(C)C(=O)C(O)(Cn1cncn1)c1ccc(Cl)cc1 (stereo in doubt; 13) | – | – | – | – | – | 12.5 (≈ 42.6 µM) | 0.08 | >100
OC(Cn1cncn1)(c1ccc(F)cc1)C(O)(c1ccccc1)c1ccc(F)cc1 (stereo in doubt; 164) | – | – | – | – | >100 | – | – | –
CC(C)C(C)(O)C(O)(Cn1cncn1)c1ccc(Cl)cc1Cl (stereo in doubt; 168) | – | – | – | – | 0.1 (≈ 0.29 µM) | 25 (≈ 72.6 µM) | 0.04 | –
CC(C)C(O)C(O)(Cn1cncn1)c1ccc(Cl)cc1 (stereo in doubt; 101) | – | – | – | – | 6.3 (≈ 21.3 µM) | – | 0.63 | –
CCCC(O)C(O)(Cn1cncn1)c1ccc(Cl)cc1 (stereo in doubt; 106) | – | – | – | – | 1.6 (≈ 5.41 µM) | – | 0.16 | –
O=C1O[C@H](c2ccc(Cl)cc2)[C@@](Cn2cncn2)(c2ccc(Cl)cc2Cl)O1 (stereo in doubt; 129) | – | – | – | – | 0.2 (≈ 0.471 µM) | – | 0.04 | –
